In test [1] the test system is Staphylococcus aureus. The experiment in a line: Upregulation of sbi gene expression in Staphylococcus aureus at 50 umol/L after 8 hrs by real-time RT-PCR analysis relative to control. The class given is functional, organism-based. A digest of the protocol: (§1)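 S. aureus ATCC 25923 at 2×10^7 CFU/mL in LB was exposed to 50 µmol/L compound, or LB alone, for 8 h at 37 °C. Total RNA was analysed by TaqMan real-time RT-PCR or semi-quantitative RT-PCR, normalised to gyrB. Fold change is versus time-matched medium-only cultures, with data pooled from three experiments.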
For orientation: Real-time PCR tracks product formation cycle by cycle.

The test system of test [2] is Staphylococcus aureus. The experiment in a line: Upregulation of mecA gene expression in Staphylococcus aureus at 50 umol/L after 8 hrs by real-time RT-PCR analysis relative to control. The class given is functional, organism-based. A digest of the protocol:
as §1

The subject of test [3] is Staphylococcus aureus. The experiment in a line: Upregulation of sbi gene expression in Staphylococcus aureus at 50 umol/L after 8 hrs by semi-quantitative RT-PCR analysis relative to control. Format: functional, organism-based. A digest of the protocol:
as §1

Another test relates to Escherichia coli. The experiment in a line: Antibacterial activity against Escherichia coli assessed as growth inhibition at 100 umol/L after 8 hrs by ELISA plate reader analysis relative to control. As to conditions: read-out: GI. Format: functional. In short, it runs like this: (§2)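 Bacteria were seeded at 1×10^5 CFU/mL in LB, and compound was added to 100 µmol/L final. Compounds came from DMSO stock, with DMSO ≤1% (v/v) final. Cultures were shaken at 37 °C for 8 h and read at OD450. Inhibition % = (OD vehicle control − OD sample)/OD vehicle control × 100. Values are the mean of three independent experiments.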

For test [4], the system named is Staphylococcus aureus. The experiment in a line: Antibacterial activity against Staphylococcus aureus assessed as growth inhibition at 100 umol/L after 8 hrs by ELISA plate reader analysis relative to control. The class given is functional. The note with it: read-out: GI. A digest of the protocol: as §2
Test [5] deals with Staphylococcus aureus. The experiment in a line: Upregulation of hla gene expression in Staphylococcus aureus at 50 umol/L after 8 hrs by real-time RT-PCR analysis relative to control. The class given is functional, organism-based. A digest of the protocol:
as §1

Test [6] deals with Staphylococcus aureus. The experiment in a line: Upregulation of hla gene expression in Staphylococcus aureus at 50 umol/L after 8 hrs by semi-quantitative RT-PCR analysis relative to control. The class given is functional, organism-based. In short, it runs like this: as §1
In test [7] the test system is Staphylococcus aureus. The experiment in a line: Upregulation of mecA gene expression in Staphylococcus aureus at 50 umol/L after 8 hrs by semi-quantitative RT-PCR analysis relative to control. The class given is functional, organism-based. In short, it runs like this:
as §1

In the next test the test system is Bacillus subtilis. The experiment in a line: Antibacterial activity against Bacillus subtilis assessed as growth inhibition at 100 umol/L after 8 hrs by ELISA plate reader analysis relative to control. The class given is functional. As to conditions: read-out: GI. A digest of the protocol: as §2
In test [8] the test system is Staphylococcus aureus. The experiment in a line: Downregulation of saeR gene expression in Staphylococcus aureus at 50 umol/L after 8 hrs by real-time RT-PCR analysis relative to control. Format: functional, organism-based. In short, it runs like this: as §1
Test [9] relates to Staphylococcus aureus. The experiment in a line: Downregulation of saeR gene expression in Staphylococcus aureus at 50 umol/L after 8 hrs by semi-quantitative RT-PCR analysis relative to control. Format: functional, organism-based. A digest of the protocol:
as §1

In test [10] the test system is Staphylococcus aureus. The experiment in a line: Antibacterial activity against Staphylococcus aureus assessed as lowest concentration required to reduce growth by 1% after 8 hrs by ELISA plate reader analysis relative to control. Format: functional. In short, it runs like this: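 MBC was found by broth microdilution. Inocula of 1×10^5 CFU/mL in LB were shaken at 37 °C with a series of compound concentrations, then read at OD450. MBC was defined as the lowest concentration reducing growth by 1% versus the inoculum control. Three independent experiments were run.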

In test [11] the test system is Staphylococcus aureus. The experiment in a line: Downregulation of mecA gene expression in Staphylococcus aureus at 50 umol/L after 8 hrs by semi-quantitative RT-PCR analysis relative to control. The class given is functional. A digest of the protocol: as §1
In test [12] the test system is Staphylococcus aureus. The experiment in a line: Downregulation of hla gene expression in Staphylococcus aureus at 50 umol/L after 8 hrs by semi-quantitative RT-PCR analysis relative to control. The class given is functional, organism-based. A digest of the protocol: as §1
Test [13] concerns Staphylococcus aureus. The experiment in a line: Downregulation of mecA gene expression in Staphylococcus aureus at 50 umol/L after 8 hrs by real-time RT-PCR analysis relative to control. The class given is functional. A digest of the protocol:
as §1

Test [14] has as its system Staphylococcus aureus. The experiment in a line: Downregulation of hla gene expression in Staphylococcus aureus at 50 umol/L after 8 hrs by real-time RT-PCR analysis relative to control. The class given is functional, organism-based. In short, it runs like this:
as §1

SMILES strings stand for the structures. ≈ marks a conversion by molar mass, not a printed value. Calls of active or inactive are those of the source.

As for `COC(=O)[C@H](Cc1ccccc1)/N=C/c1ccccc1O`, the result with Staphylococcus aureus [1], with Staphylococcus aureus [2], in the test on Staphylococcus aureus [3], with Staphylococcus aureus [5], in the test on Staphylococcus aureus [6] and in the test with Staphylococcus aureus [7] was Active. Moreover, the outcome with Staphylococcus aureus [8] and with Staphylococcus aureus [9] was Active. Further, the results for the inhibition of growth at 100 µM with Escherichia coli, in the test on Staphylococcus aureus [4] and with Bacillus subtilis were 14.6%, 86.9% and 4.21%, respectively. In the test on Staphylococcus aureus [10], the MBC was determined as 13.8 µM (≈ 3.91 µg/mL).
On to `CC(C)(C)c1cc(/C=N/NC(=O)c2ccccc2O)c(O)c(C(C)(C)C)c1`, for which the result in the test with Staphylococcus aureus [1], in the test with Staphylococcus aureus [3], in the test with Staphylococcus aureus [12], in the test on Staphylococcus aureus [8], in the test with Staphylococcus aureus [9] and with Staphylococcus aureus [14] was Active. The inhibition of growth at 100 µM is 13.9% in the test on Escherichia coli and 70.9% in the test with Staphylococcus aureus [4]. The “fold change (FC)” value in the test on Staphylococcus aureus [11] and with Staphylococcus aureus [13] was 2 throughout. Moreover, the MBC in the test on Staphylococcus aureus [10] stood at 19 µM (≈ 7 µg/mL).

In general, MBC refers to the lowest tested concentration that kills the bacteria rather than only halting them.

The values above are taken from ChEMBL document CHEMBL3421541, “Benzaldehyde Schiff bases regulation to the metabolism, hemolysis, and virulence genes expression in vitro and their structure-microbicidal activity relationship” (2015).
